Source: ChEMBL document CHEMBL1240528, “Discovery of novel 5-benzylidenerhodanine and 5-benzylidenethiazolidine-2,4-dione inhibitors of MurD ligase” (J Med Chem, 2010)
Blank lines part the entries; values can stand above or below the compound they belong to.

What was measured:
Escherichia coli [1] = assay: Inhibition of Escherichia coli MurD ligase assessed as residual activity at 250 uM by colorimetry; values are per cent of control
[2] = Inhibition of Escherichia coli MurD ligase assessed as conversion of D-[14C]Glu to UDP-MurNac-L-Ala by radioactivity assay
Summary of the method: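 Incubated 37 C for 30 min, stopped with acetic acid. Substrate and product separated by TLC and quantified by radioactivity scanning. IC50 from residual activities at seven concentrations.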

Enterococcus faecalis = assay: Antimicrobial activity against Enterococcus faecalis ATCC 29212 by macrodilution method
[3] = Inhibition of Escherichia coli MurD ligase assessed as residual activity by colorimetry
Summary of the method: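 Malachite green orthophosphate detection with purified E. coli MurD. Substrates 80 μM UDP-MurNAc-L-Ala, 100 μM D-Glu, 400 μM ATP; 5% DMSO final. Incubated 37 C for 15 min, A650 read. IC50 from seven concentrations run in triplicate.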

Pseudomonas aeruginosa = assay: Antimicrobial activity against Pseudomonas aeruginosa ATCC 27853 by microdilution method; assay type: functional; settings: in the assay text read “macrodilution” for “microdilution”
Summary of the method: (§1)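 Broth macrodilution in cation-adjusted Mueller–Hinton broth. Stock 2 mg/mL in DMSO, serially diluted to final 0.016–128 μg/mL. Inoculum from four colonies of a fresh overnight culture, adjusted to 0.5 McFarland and diluted to approximately 10^5 CFU/mL, then mixed 1:1 with drug. Incubated 35 C for 18–24 h. MIC is the lowest concentration giving complete inhibition of visible growth. QC with S. aureus ATCC 29213 and gentamicin.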

Staphylococcus aureus = assay: Antimicrobial activity against Staphylococcus aureus ATCC 29213 by microdilution method; assay type: functional; settings: in the assay text read “macrodilution” for “microdilution”
Summary of the method: as §1

Escherichia coli [4] = assay: Antimicrobial activity against Escherichia coli ATCC 25922 by microdilution method; assay type: functional; settings: in the assay text read “macrodilution” for “microdilution”
Summary of the method: as §1

Structure (SMILES): O=C(O)CC[C@@H](NC(=O)c1cccc(CNc2cccc(/C=C3\SC(=O)NC3=O)c2)c1)C(=O)O
residual activity (Escherichia coli [1]): 87%

Structure (SMILES): O=C(O)CC[C@@H](NC(=O)c1cccc(CNc2ccc(/C=C3\SC(=O)NC3=O)cc2)c1)C(=O)O
IC50 [2]: 35 µM

Structure (SMILES): O=C(O)CC[C@H](NC(=O)c1ccc(CNc2ccc(/C=C3\SC(=O)NC3=O)cc2)cc1)C(=O)O
residual activity (Escherichia coli [1]): 88%

Structure (SMILES): O=C(O)CC[C@@H](NC(=O)c1cccc(CNc2ccc(/C=C3\SC(=S)NC3=O)cc2)c1)C(=O)O
MIC (Enterococcus faecalis): > 128 µg/mL | IC50 [3]: 45 µM | MIC (Pseudomonas aeruginosa): > 128 µg/mL | MIC (Staphylococcus aureus): > 128 µg/mL | MIC (Escherichia coli [4]): > 128 µg/mL | IC50 [2]: 49 µM

Structure (SMILES): O=C(O)CC[C@@H](NC(=O)c1ccc(CNc2ccc(/C=C3\SC(=O)NC3=O)cc2)cc1)C(=O)O
residual activity (Escherichia coli [1]): 70%

Continued, values first:

residual activity (Escherichia coli [1]): 85%
Structure (SMILES): O=C(O)CC[C@@H](NC(=O)c1ccc(CNc2cccc(/C=C3\SC(=O)NC3=O)c2)cc1)C(=O)O

MIC (Enterococcus faecalis): > 128 µg/mL | IC50 [3]: 174 µM | MIC (Pseudomonas aeruginosa): > 128 µg/mL | MIC (Staphylococcus aureus): > 128 µg/mL | MIC (Escherichia coli [4]): > 128 µg/mL
Structure (SMILES): O=C(O)CC[C@@H](NC(=O)c1ccc(CNc2cccc(/C=C3\SC(=S)NC3=O)c2)cc1)C(=O)O

residual activity (Escherichia coli [1]): 74%
Structure (SMILES): O=C(O)CC[C@@H](NC(=O)c1ccc(CNc2ccc(/C=C3\SC(=S)NC3=O)cc2)cc1)C(=O)O

residual activity (Escherichia coli [1]): 68%
Structure (SMILES): O=C(O)CC[C@H](NC(=O)c1ccc(CNc2ccc(/C=C3\SC(=S)NC3=O)cc2)cc1)C(=O)O

residual activity (Escherichia coli [1]): 39%
Structure (SMILES): O=C(O)CC[C@@H](NC(=O)c1cccc(CNc2cccc(/C=C3\SC(=S)NC3=O)c2)c1)C(=O)O

residual activity (Escherichia coli [1]): 87%
Structure (SMILES): O=C(O)CC[C@H](NC(=O)c1ccc(CNc2cccc(/C=C3\SC(=O)NC3=O)c2)cc1)C(=O)O

IC50 [3]: 206 µM
Structure (SMILES): O=C(O)CC[C@H](NC(=O)c1ccc(CNc2cccc(/C=C3\SC(=S)NC3=O)c2)cc1)C(=O)O
